Laboratory results: paper PMC7059553 (Science translational medicine, 2018)
Where two headings read alike, the source gives them in different places.

Tests used:
[1] = system: A549 lung carcinoma cells and MEFs; type: cell-based, human, mouse; conditions: for sensitivity of MEFs with the Txnrd1 gene deleted: Txnrd1 -/- vs Txnrd1 fl/fl MEFs
human cancer cell lines = type: cell-based
FaDu cells [2] = type: cell-based, human
FaDu cells [3] = assay: Cellular GSH concentrations; type: cell-based, human; conditions: 6 hours at 10×IC50
GPX1 = target: T1, GPX1 (Homo sapiens, UniProt P07203); assay: GPX1 inhibition; type: biochemical
T1 sequence (P07203 1-203): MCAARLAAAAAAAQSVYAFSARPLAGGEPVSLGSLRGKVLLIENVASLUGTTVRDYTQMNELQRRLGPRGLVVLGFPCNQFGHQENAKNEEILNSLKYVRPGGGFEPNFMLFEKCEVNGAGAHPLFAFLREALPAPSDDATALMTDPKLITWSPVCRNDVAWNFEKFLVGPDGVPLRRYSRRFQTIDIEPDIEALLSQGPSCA

[4] = system: PyMT-MMTV mice mammary tumors; assay: PyMT-MMTV tumor low frequency dosing study; type: in vivo; conditions: for tumor growth in PyMT-MMTV mice: three weeks; for tumor volumes compared to vehicle controls: mice surviving 20–22 days, p<0.05
TXNRD1 [5] = target: T2, TXNRD1 (Rattus norvegicus, UniProt O89049); assay: SecTRAP activity; type: biochemical
T2 sequence (O89049 1-499): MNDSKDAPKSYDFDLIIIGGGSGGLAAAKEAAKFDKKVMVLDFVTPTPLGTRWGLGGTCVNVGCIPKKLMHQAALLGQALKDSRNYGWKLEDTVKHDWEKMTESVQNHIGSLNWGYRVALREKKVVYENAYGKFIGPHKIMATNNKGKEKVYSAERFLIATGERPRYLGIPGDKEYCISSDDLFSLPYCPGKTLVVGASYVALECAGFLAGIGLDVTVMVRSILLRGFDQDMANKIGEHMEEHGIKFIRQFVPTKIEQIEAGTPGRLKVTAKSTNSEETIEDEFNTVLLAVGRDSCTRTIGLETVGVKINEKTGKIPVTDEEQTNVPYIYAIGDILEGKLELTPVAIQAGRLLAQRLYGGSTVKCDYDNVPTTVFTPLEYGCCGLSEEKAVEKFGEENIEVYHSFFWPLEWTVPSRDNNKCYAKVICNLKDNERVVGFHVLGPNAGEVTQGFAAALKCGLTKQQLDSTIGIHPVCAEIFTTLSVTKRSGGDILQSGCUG

[6] = system: JNK and p38 phosphorylation in FaDu cells; assay: Western blot of JNK and p38 phosphorylation; type: cell-based, human; conditions: FaDu cells treated for 6 hours
HCT116 cells [7] = assay: Mitochondrial respiration, Seahorse assay; type: cell-based, human
[8] = system: FaDu cell xenografts in SCID mice; assay: Repeated dose study in FaDu xenograft-bearing mice; type: in vivo; conditions: twice a day i.v., 10 mg/kg TRi-1, 15 mg/kg TRi-2 or 10 mg/kg auranofin; for FaDu xenograft tumor growth: four days
TXNRD1 [9] = target: T2, TXNRD1; assay: Reversibility of TXNRD1 inhibition; type: biochemical
TXNRD1 [10] = target: T2, TXNRD1; type: binding
[11] = Liver microsome stability; type: in vitro ADME
FaDu cells [12] = assay: Cellular H2O2 production, Amplex red assay; type: cell-based, human
Method in brief: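 FaDu cells were grown at 37 °C, 5% CO2 in medium with 10% FBS, 2 mM L-glutamine and 100 μg/mL penicillin/streptomycin. Tests used medium with 10% FBS plus 25 nM sodium selenite. Compound was given in DMSO (0.01% final) across a concentration range or over a time course. H2O2 was read by Amplex red. Runs were in triplicate, shown as mean ± SEM.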

HCT116 cells [13] = assay: Cytotoxicity in HCT116 subclones with altered p53 status or BCL-2 overexpression; type: cell-based, human; conditions: subclones of HCT116 cells
NCI-60 cell panel = conditions: read-out: average growth inhibition to 50% (GI50); average over NCI-60 cell panel, screened previously; ref https://dtp.cancer.gov, NSC351105 (TRi-2) and NSC321521 (auranofin); cited from earlier work
FaDu cells [14] = type: cell-based, human; remark: listed apart in the source
[15] = system: human TXNRD1 versus human TXNRD2; assay: Inhibition of human TXNRD1 versus human TXNRD2 with DTNB as substrate; type: biochemical; conditions: human recombinant enzymes
Method in brief: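 Human recombinant TXNRD1 and TXNRD2 were assayed with DTNB as substrate, with activity read by absorbance change. TXNRD1 buffer was 50 mM Tris pH 7.5, 2 mM EDTA and 0.1 mg/mL BSA. Compounds were in DMSO. Results were normalized to DMSO and no-enzyme controls. Triplicates, mean ± SEM.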

[16] = system: primary human fibroblasts, primary keratinocytes, CCD841 colon epithelial cells; type: cell-based
FaDu cells [17] = assay: Cytotoxicity towards FaDu cells, 72 hours; type: cell-based, human; conditions: 72 hours of incubation
Method in brief: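 Viability of FaDu cells after 72 h with test compound, in medium with 10% FBS and 25 nM sodium selenite, at 37 °C and 5% CO2. DMSO vehicle at 0.01% final. Run in triplicate and reported as mean ± SEM.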

[18] = system: FaDu cell xenografts in SCID mice; assay: [18F]-FDG PET study of FaDu xenografts; type: in vivo, mouse; conditions: 5 mg/kg i.p. once daily
Method in brief: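 Male SCID mice carried FaDu xenografts (1×10^6 cells); baseline scan at day 11, with food removed. Isoflurane anaesthesia on a 37 °C pad. [18F]-FDG i.v., 60-min 3D acquisition. Treatment was i.p. once daily (n=8) or vehicle (n=9), rescanned on day 3. SUVmean was taken over ROIs ≥1.8×10^5 Bq/mL, and day 3 was compared with day 0 by paired t-test.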

[19] = system: cellular TXNRD activity in FaDu cells; assay: Cellular TXNRD activity, insulin-endpoint assay; type: cell-based, human; conditions: 3 hours of compound exposure
[20] = system: MDA-MB-231 xenografts in athymic mice; assay: MDA-MB-231 orthotopic xenograft efficacy study; type: in vivo; conditions: for MDA-MB-231 xenograft tumor growth: 22 days, p<0.0001 vs vehicle
SCID mice = assay: Single dose escalation toxicity study; conditions: mouse, in vivo, iv
[21] = i.p. twice a week, TRi-1 5 mg/kg, auranofin 10 mg/kg
[22] = HCT116 cells, 30-minute or 5-hour exposure

Row | SMILES | cytotoxicity towards MEF cells versus A549 cells [1] | sensitivity of MEFs with the Txnrd1 gene deleted [1] | effect on cellular GSH concentrations (FaDu cells [3]) | less efficient in inhibiting GPX1 than TXNRD1 (GPX1) | tumor growth in PyMT-MMTV mice [4, 21] | tumor volumes compared to vehicle controls [4] | JNK and p38 phosphorylation [6] | ATP-coupled basal respiration (HCT116 cells [7]; [22]) | toxicity and mouse weight in repeated dose study [8] | FaDu xenograft tumor growth [8] | thermal stability of NADPH-reduced TXNRD1 upon incubation with compound (TXNRD1 [10]) | metabolism in liver microsomes [11] | cellular H2O2 production (FaDu cells [12]) | resistance upon altered p53 status or BCL-2 overexpression (HCT116 cells [13]) | effect of GSH depletion with BSO on cytotoxicity (FaDu cells [14]) | potency against non-cancerous cells compared to cancer cell lines [16] | other results
1 | CC(=O)OC[C@H]1O[C@@H]([S-])[C@H](OC(C)=O)[C@@H](OC(C)=O)[C@@H]1OC(C)=O.CCP(CC)CC.[Au+] [auranofin, reference compound] | similarly cytotoxic towards these two cell types | minimally affected | lowered GSH | over 1000 fold | impaired tumor growth | significantly smaller compared to the vehicle controls | did not activate JNK and p38 phosphorylation as robustly | deteriorated ATP-coupled respiration | no signs of overt toxicity or changes in mouse weight | decreased tumor growth compared to vehicle controls within four days | not with TRi-2 or auranofin | rather rapid metabolism | increased cellular H2O2 production | no apparent resistance | enhanced the cytotoxicity | only displayed lower potency against the CDD841 cells | cytotoxic potency, side-by-side comparison (human cancer cell lines): on average more potent than TRi-1; cytotoxicity in colony-forming assay (FaDu cells [2]): more cytotoxic than TRi-1; GPX1 inhibition (GPX1; preincubated with GPX1 in the absence of GSH, high concentrations): moderate inhibition; survival during observation [4, 21]: two mice in the auranofin group had to be sacrificed due to poor health; SecTRAP formation (NADPH-dependent redox cycling with juglone) (TXNRD1 [5]): maintained substantial NADPH-dependent redox cycling with juglone; maximal respiratory capacity (HCT116 cells [7]): impaired maximal respiratory capacity; mode of TXNRD1 inhibition (TXNRD1 [9]): irreversibly inhibit TXNRD1 in an NADPH-dependent manner; GI50 (NCI-60 cell panel): 760 nM; TXNRD1 versus TXNRD2 inhibition profile [15]: pan-TXNRD inhibitor
2 | COc1cccc(S(=O)(=O)c2ccc(Cl)cc2)n1 [TRi-62] | – | – | – | – | – | – | – | – | – | – | – | – | – | – | – | – | cytotoxicity towards FaDu cells (FaDu cells [17]): loss of cytotoxicity
3 | COc1ccc([N+](=O)[O-])c(S(=O)(=O)c2ccc(Cl)cc2)n1 [TRi-1] | preferentially toxic towards the A549 cells | additional resistance | no effect on cellular GSH concentrations | over 1000 fold | impaired tumor growth | significantly smaller compared to the vehicle controls | efficiently activated JNK and p38 phosphorylation | lacked effects on basal respiration | no signs of overt toxicity or changes in mouse weight | decreased tumor growth compared to vehicle controls within four days | stability was increased | rather rapid metabolism | increased cellular H2O2 production | no apparent resistance | enhanced the cytotoxicity | reduced potency | SecTRAP formation (NADPH-dependent redox cycling with juglone) (TXNRD1 [5]; after inhibition of normal TXNRD1 activity and desalting): maintained substantial NADPH-dependent redox cycling with juglone; maximal respiratory capacity (HCT116 cells [7]; [22]): little effect on maximal respiratory capacity; activated caspase-3 staining in excised xenografts ([18]; between days three and four): increased staining for activated caspase-3; [18F]-FDG uptake in viable parts of the tumors ([18]; day 3 vs day 0): markedly decreased; inhibition of cellular TXNRD activity [19]: equal or greater potency compared to that of auranofin; mode of TXNRD1 inhibition (TXNRD1 [9]; with or without NADPH, before and after desalting): irreversibly inhibit TXNRD1 in an NADPH-dependent manner; MDA-MB-231 xenograft tumor growth ([20]; 10 mg/kg i.p.): significantly decreased compared to the vehicle controls; complete tumor regression ([20]; 10 mg/kg i.p., n=12): one tumor in the TRi-1 i.p. group completely regressing; systemic toxicity in MDA-MB-231 xenograft study ([20]; 10 mg/kg i.v. or i.p.): no signs of overt systemic toxicity; MDA-MB-231 xenograft tumor growth ([20]; 10 mg/kg i.v.): significantly decreased compared to the vehicle controls; highest administrable dose tolerated without overt signs of toxicity (SCID mice): 10 mg/kg; specificity for TXNRD1 compared to inhibition of TXNRD2 [15]: 5- to 10 fold
